Active and inactive are the calls of the source. No cut-off for these calls is given here.
Tests used:
[1] = Neurotoxicity in mouse HT22 cells assessed as cell viability after 24 hrs by MTS assay; type: toxicity, cell-based, HT-22; conditions: read-out: TC50
In short: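 HT22 cells were seeded at 5.0 × 10^3 per well, cultured overnight, and treated with a range of compound concentrations without glutamate for 24 h. MTS was added for 2 h and absorbance read at 490 nm. Viability was expressed as percent of untreated cells, and TC50 was fit from titration curves (7- or 12-point, n = 3–4).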

[2] = Therapeutic index, ratio of cytotoxic TC50 for mouse HT22 cells to neuroprotective PD50 for mouse HT22 cells; type: cell-based, HT-22; conditions: read-out: TI
[3] = test system: HT-22; assay: Neuroprotective activity in mouse HT22 cells assessed as prevention from glutamate-induced oxidative cell death by MTS assay; type: functional
In short: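 HT22 cells grown in high-glucose DMEM with 10% FBS and antibiotic-antimycotic at 37°C, 5% CO2. Seeded at 5.0 × 10^3 cells/well overnight, then given 10 mM glutamate (final) plus compound from DMSO stock. MTS added 24 h after treatment, 2 h at 37°C, A490 read. Viability taken as % of untreated cells. PC50 from 12-point titrations; experiments repeated at least four times.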

[4] = test system: HT-22; assay: Antioxidant activity in mouse HT22 cells assessed as prevention of glutamate-induced GSH depletion at 50 uM; type: functional, cell-based
In short: (§1)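 HT22 cells were exposed to 10 mM glutamate plus compound (DMSO stock) for 8 h. Total glutathione (reduced plus oxidized) in the supernatant of the cell homogenate was measured with a glutathione reductase enzymatic recycling kit. GSH reacts with DTNB to give TNB, read at 405 nm.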

[5] = test system: HT-22; assay: Antioxidant activity in mouse HT22 cells assessed as prevention of glutamate-induced GSH depletion at 5 uM; type: functional, cell-based; in short: as §1
[6] = test system: Mus musculus; assay: Toxicity in BALB/cByJ mouse assessed as biochemical parameters at 50 mg/kg, ip daily for 3 weeks measured 2 hrs after final injection; type: organism-based; design: dose 50 mg/kg, route intraperitoneal; conditions: in vivo
[7] = test system: Mus musculus; assay: Toxicity in BALB/cByJ mouse assessed as outward signs of distress at 50 mg/kg, ip daily for 3 weeks measured 2 hrs after final injection; type: organism-based; design: dose 50 mg/kg, route intraperitoneal; conditions: in vivo
[8] = test system: Mus musculus; assay: Toxicity in BALB/cByJ mouse assessed as outward signs of pain at 50 mg/kg, ip daily for 3 weeks measured 2 hrs after final injection; type: organism-based; design: dose 50 mg/kg, route intraperitoneal; conditions: in vivo
[9] = molecular target: T1, Serine/threonine-protein phosphatase PGAM5, mitochondrial (Mus musculus) (UniProt Q8BX10); assay: Inhibition of glutamate-induced increase in lower band of PGAM5 in mouse HT22 cells at 125 nM after 16 hrs by Western blotting analysis; type: cell-based; conditions: HT-22
T1 sequence (whole entry): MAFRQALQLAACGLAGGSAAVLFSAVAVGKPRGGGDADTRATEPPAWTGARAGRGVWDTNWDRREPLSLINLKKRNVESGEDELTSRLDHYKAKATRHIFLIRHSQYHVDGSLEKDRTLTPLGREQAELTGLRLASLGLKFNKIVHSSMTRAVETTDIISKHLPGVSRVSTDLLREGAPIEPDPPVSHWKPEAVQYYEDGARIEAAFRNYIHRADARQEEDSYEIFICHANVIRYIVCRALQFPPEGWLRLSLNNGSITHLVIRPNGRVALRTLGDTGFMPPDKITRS
In short: (§2)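 HT22 cells were treated with 10 mM glutamate plus compound for 16 h, harvested, and lysed in low-salt buffer (50 mM Tris-HCl pH 7.4, 150 mM NaCl, 10% glycerol, Triton X-100, protease/phosphatase inhibitors) for 30 min with a brief sonication. Lysates were run on 4–12% gels and immunoblotted for phospho-Drp1 Ser637, total Drp1, PGAM5, actin and α-tubulin, then analyzed by densitometry.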

[10] = molecular target: Dynamin-1-like protein (Mus musculus) (UniProt Q8K1M6); assay: Inhibition of glutamate-induced decrease in DRP1 phosphorylation at serine 637 in mouse HT22 cells at 125 nM after 16 hrs by Western blotting analysis; type: cell-based; conditions: HT-22; in short: as §2
[11] = test system: HT-22; assay: Neuroprotective activity in mouse HT22 cells assessed as prevention from tBuOOH-induced oxidative cell death after 3 hrs by MTS assay; type: functional, cell-based
In short: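 HT22 cells were seeded at 5.0 × 10^3 per well and cultured overnight, then exposed to 50 μM t-BuOOH (final) plus compound for 3 h. Medium was removed, cells were washed with HBSS and returned to normal medium. MTS was added 24 h after initial treatment, absorbance was read at 490 nm after 2 h, and viability was expressed as percent of untreated cells.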

[12] = test system: HT-22; assay: Antioxidant activity in mouse HT22 cells assessed as upregulation of NQO1 protein expression 8 hrs by Western blotting analysis; type: functional, cell-based
[13] = test system: HT-22; assay: Antioxidant activity in mouse HT22 cells assessed as upregulation of HO1 protein expression 8 hrs by Western blotting analysis; type: functional, cell-based
[14] = test system: HT-22; assay: Neuroprotective activity in mouse HT22 cells assessed as reduction of glutamate-induced mitochondrial fragmentation at 250 nM after 8 hrs by Mitotracker DR staining-based fluorescence microscopic analysis; type: functional, cell-based
In short: (§3)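 HT22 cells were given 10 mM glutamate plus compound for 8 h, then co-stained with MitoSOX Red (5 μM final) and Mitotracker Deep Red (10 nM final) for 20 min. Cells were washed twice with HBSS and imaged live by fluorescence microscopy in HBSS.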

[15] = test system: HT-22; assay: Neuroprotective activity in mouse HT22 cells assessed as reduction of glutamate-induced mitochondrial superoxide generation at 250 nM after 8 hrs by MitoSOX RED staining-based fluorescence microscopic analysis; type: functional, cell-based; in short: as §3
[16] = test system: HT-22; assay: Antioxidant activity in mouse HT22 cells assessed as upregulation of NQO1 gene expression at 250 nM after 16 hrs by qRT-PCR analysis in the absence of glutamate; type: functional, cell-based
In short: (§4)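 HT22 cells were seeded at 3.0 × 10^5 per well and cultured overnight, then treated with or without 10 mM glutamate plus compound (DMSO stock) for 16 h. Cells were trypsinized and washed in cold Ca/Mg-free HBSS. HO-1 and NQO-1 mRNA were measured by qRT-PCR with β2-microglobulin as reference gene, and fold change was calculated by the Livak method.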

[17] = test system: HT-22; assay: Antioxidant activity in mouse HT22 cells assessed as upregulation of HO1 gene expression at 250 nM after 16 hrs by qRT-PCR analysis in the absence of glutamate; type: functional, cell-based; in short: as §4
[18] = test system: HT-22; assay: Antioxidant activity in mouse HT22 cells assessed as reduction in glutamate-induced upregulation of HO1 gene expression at 250 nM after 16 hrs by qRT-PCR analysis relative to untreated control; type: functional, cell-based; in short: as §4
[19] = test system: HT-22; assay: Antioxidant activity in mouse HT22 cells assessed as reduction in glutamate-induced upregulation of NQO1 gene expression at 250 nM after 16 hrs by qRT-PCR analysis relative to glutamate-treated control; type: functional, cell-based; in short: as §4
[20] = test system: Radical scavenging activity; assay: Antioxidant activity assessed as DPPH free radical scavenging activity at 20 uM; type: functional
In short: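 Test agents at 20 μM final, added to 100 μM DPPH in methanol; absorbance at 517 nm monitored immediately for 10 min. Trolox and ascorbic acid served as positive controls, and the rate of absorbance loss was taken as antioxidant potency.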

[21] = test system: HT-22; assay: Antioxidant activity in mouse HT22 cells assessed as prevention of glutamate-induced intracellular accumulation of free radicals at 250 nM after 8 hrs by spectrofluorometric analysis; type: functional, cell-based
In short: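 HT22 cells were seeded at 5.0 × 10^3 per well and cultured overnight, then given 10 mM glutamate plus compound for 8 h. Rho123 was added at 5 μM final for 20 min, cells were washed twice with HBSS, and oxidized Rho123 fluorescence was read at 500 nm excitation and 536 nm emission.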

[22] = test system: HT-22; assay: Antioxidant activity in mouse HT22 cells assessed as reduction in glutamate-induced upregulation of HO1 gene expression at 250 nM after 16 hrs by qRT-PCR analysis relative to glutamate-treated control; type: functional, cell-based; in short: as §4
[23] = test system: Mus musculus; assay: Toxicity in BALB/cByJ mouse assessed as weight loss at 50 mg/kg, ip daily for 3 weeks measured 2 hrs after final injection; type: organism-based; design: dose 50 mg/kg, route intraperitoneal; conditions: in vivo
[24] = test system: HT-22; assay: Antioxidant activity in mouse HT22 cells assessed as prevention of glutamate-induced GSH depletion at 25 uM; type: functional, cell-based; in short: as §1

Chain of Dynamin-1-like protein (Mus musculus) (Q8K1M6 whole entry): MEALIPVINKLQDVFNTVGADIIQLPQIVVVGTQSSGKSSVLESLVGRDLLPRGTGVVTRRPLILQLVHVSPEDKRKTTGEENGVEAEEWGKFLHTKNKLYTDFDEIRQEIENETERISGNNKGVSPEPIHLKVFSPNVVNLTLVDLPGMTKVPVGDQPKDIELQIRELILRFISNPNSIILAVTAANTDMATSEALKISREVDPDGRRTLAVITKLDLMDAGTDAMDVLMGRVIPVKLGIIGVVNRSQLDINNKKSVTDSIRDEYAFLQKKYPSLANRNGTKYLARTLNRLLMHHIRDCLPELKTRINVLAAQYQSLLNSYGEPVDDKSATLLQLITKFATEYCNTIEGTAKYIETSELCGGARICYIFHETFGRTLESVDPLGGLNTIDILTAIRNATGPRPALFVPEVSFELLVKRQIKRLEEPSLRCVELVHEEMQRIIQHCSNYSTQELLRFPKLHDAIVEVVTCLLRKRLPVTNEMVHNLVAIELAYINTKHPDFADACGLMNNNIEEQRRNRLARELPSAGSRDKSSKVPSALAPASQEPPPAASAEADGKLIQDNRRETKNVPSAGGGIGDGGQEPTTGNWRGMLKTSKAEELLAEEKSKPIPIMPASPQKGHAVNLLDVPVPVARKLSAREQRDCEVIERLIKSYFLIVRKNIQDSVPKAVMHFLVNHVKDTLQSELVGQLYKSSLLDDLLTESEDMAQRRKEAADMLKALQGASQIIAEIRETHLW

SMILES	CC50 at 24 h [1] [µM]	selectivity ratio [2]	PD50 [3] [nM]	other results
C#CCNC1=CC(=O)c2ccccc2C1=O	53	442	120	–
CN1C(=O)C(Cc2c[nH]c3ccccc23)NC1=S (configuration not stated)	–	–	–	Activity [4]: inactive
CC(C)NC1=CC(=O)c2ccccc2C1=O	46	27	–	–
CCCNC1=CC(=O)c2ccccc2C1=O	30	91	–	–
NC1=CC(=O)c2ccccc2C1=O	49	803	61	–
O=C1C=C(NCc2ccc(Cl)c(Cl)c2)C(=O)c2ccccc21	> 100	> 2170	46	–
O=C(O)C1=CC(=O)c2ccccc2C1=O	> 100	140	–	–
O=C1C=C(NC2CCCC2)C(=O)c2ccccc21	44	108	–	–
CC1=C(C)C(=O)c2ccccc2C1=O	30	254	–	–
COC1=C(OC)C(=O)C(CCCCCCCCCCO)=C(C)C1=O	–	–	–	Activity [5]: inactive
O=C1C=C(NCc2cccc(C(F)(F)F)c2)C(=O)c2ccccc21	> 100	> 2220	45	–
O=C1C=C(NCc2ccccc2)C(=O)c2ccccc21	> 100	> 1140	88	Activity [6]: Non-toxic; Activity [7]: Non-toxic; Activity [8]: Non-toxic; inhibition [9]: Active; inhibition [10]: Active; Activity [11]: Active; Activity [12]: inactive; Activity [13]: inactive; Activity [14]: Active; Activity [15]: Active; Activity [16]: inactive; Activity [17]: inactive; Activity [18]: inactive; Activity [19]: inactive; Activity [20]: inactive; Activity [21]: Active; Activity [22]: Active; Activity [23]: Non-toxic
O=C1C=C(O)C(=O)c2ccccc21 [LAWSONE]	> 100	100	–	–
Cc1c(C)c2c(c(C)c1O)CCC(C)(C(=O)O)O2 (configuration not stated)	–	–	–	Activity [11]: inactive; Activity [20]: Active; Activity [24]: inactive
CN(Cc1ccccc1)C1=CC(=O)c2ccccc2C1=O	> 100	781	–	–
CC1=CC(=O)c2ccccc2C1=O [MENADIONE]	19	24	797	–
O=C1C=C(NCCc2ccccc2)C(=O)c2ccccc21	> 100	171	–	–
